A1 apoptosis 2: A1 inhibitors via caspase activation, primary screen, cell-based, luminescence, HTS, two replicates. 24,000 tested, under 10 active. MEF A1-2A-BIM cells, caspase-Glo luminescence, 3 h; percent of clofoctol response, DMSO zero. caspase activation, % (test concentration not listed); in the data active = caspase activation above about 5.9%
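System: mouse embryonic fibroblasts co-expressing A1 and BIM (A1-2A-BIM), primed for A1 dependence; amount: 2500 cells/well; doses: 50 nL pinned compound; schedule: cells settled overnight, compound exposure 3 h at 37 °C, 5% CO2; detection: Caspase-Glo 3/7 luminescence, 1 h at room temperature; read-out: Caspase-3/7 activation, seen as rise in luminescence signal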
INS-1E rescue: protection of INS-1E cells from cytokine death, primary screen, ATP luminescence, single point; INS-1E cytokine-induced death, 48 h; normalised: neutral wells 0, positive control 100; protection from cytokine-induced ATP loss, % at 10 µM; 20,000 compounds, 0.1% hits;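 active = mean replicate protection from cytokine-induced ATP loss at least 50% and at least 75% of replicates each reaching 50%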
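Assay system: INS-1E rat insulinoma cells. Amount: 8000 cells per well. Medium: phenol-red-free RPMI with 5% fetal bovine serum. Reagent: IL-1β, TNF-α and IFN-γ cytokine mix. Doses: one compound concentration, pin transfer. Schedule: 48 h co-treatment, 10 min post-lysis read. Detection: CellTiter-Glo luminescence measuring cellular ATP.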
T cruzi HTS: inhibitors of intracellular Trypanosoma cruzi, primary screen, cell-based, plate reader, single point, set 2. intracellular Trypanosoma cruzi in host cells. 22,000 compounds, 4.9% hits. AID 651903, 2012. activity score (inhibition), % at 5.01 µM; in the data active = activity score above about 55%;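 note: parasites and compound incubated about four days before reading; 0% = median of neutral control wells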
Active calls of the source: *; ? = inconclusive; · = no result given. Many of the other results were omitted from the sample, so hits are more common in it than they were.

SMILES	A1 apoptosis 2	INS-1E rescue	T cruzi HTS
Cc1noc(C)c1S(=O)(=O)Nc1ccc2c(c1)CC(=O)N([C@H](C)CO)C[C@@H](C)[C@H](CN(C)Cc1ccc(C(=O)Nc3ccccc3N)cc1)O2	-0.5	-2.1	27.5
C[C@@H]1CN([C@H](C)CO)C(=O)c2cc(NC(=O)Cc3cn(C)c4ccccc34)ccc2O[C@@H]1CN(C)Cc1ccc(Cl)c(Cl)c1	·	-15.2	79.1*
C[C@H]1CN([C@@H](C)CO)C(=O)c2cc(N(C)C)ccc2O[C@H]1CN(C)Cc1ccc(C(=O)Nc2ccccc2N)cc1	·	6.2	16.7
COc1cccc(S(=O)(=O)N(C)C[C@@H]2Oc3ncc(C#Cc4cccc(F)c4)cc3C(=O)N([C@H](C)CO)C[C@@H]2C)c1	·	·	64.9*
CCCC[C@H]1OB(O)C[C@H]2C1=C(COc1ccccc1)Cn1c(=O)n(-c3ccccc3)c(=O)n12	-0.3	·	·
C[C@H]1CN([C@@H](C)CO)C(=O)c2cc(NS(=O)(=O)c3ccc(Cl)cc3)ccc2O[C@H]1CN(C)Cc1ccc(C(=O)Nc2ccccc2N)cc1	·	37.1	73.0*
O=C(CCCCCCC(=O)Nc1ccccc1O)N/N=C/c1cccnc1	0.7	-6.8	2.7
O=C(CCCCCCC(=O)Nc1ccccc1O)N/N=C/[C@H](O)[C@@H](O)[C@H](O[C@@H]1O[C@H](CO)[C@H](O)[C@H](O)[C@H]1O)[C@H](O)CO	·	-14.4	1.0
COC(=O)CCCCCCC(=O)N/N=C/c1cc(F)ccc1O	-1.1	-4.1	-7.3
CC(=O)N1Cc2ccccc2C[C@@]2(N=C(c3ccc(OCCCO)cc3)O[C@H]2c2ccccc2)C1=O	0.3	·	·
C[C@H]1CN([C@@H](C)CO)C(=O)c2cccc(NC(=O)C3CCCCC3)c2O[C@H]1CN(C)Cc1ccc(C(=O)Nc2ccccc2N)cc1	·	3.0	66.3*
C[C@@H]1CN([C@@H](C)CO)C(=O)c2cc(NS(=O)(=O)c3ccc(F)cc3)ccc2O[C@@H]1CN(C)Cc1ccc(C(F)(F)F)cc1	-1.5	-31.5	?
Cc1ccc(S(=O)(=O)Nc2ccc3c(c2)C(=O)N([C@H](C)CO)C[C@H](C)[C@@H](CN(C)Cc2ccc(C(F)(F)F)cc2)O3)cc1	-2.1	2.8	67.5*
CC(C)NC(=O)Nc1ccc2c(c1)C(=O)N([C@@H](C)CO)C[C@H](C)[C@H](CN(C)Cc1ccc(C(=O)Nc3ccccc3N)cc1)O2	·	-12.4	?
C[C@@H]1CN([C@@H](C)CO)C(=O)c2cccc(NC(=O)CCCCCC(=O)Nc3ccccc3N)c2O[C@H]1CN(C)Cc1ccc(Oc2ccccc2)cc1	-0.1	-3.0	83.9*
C=CCNC(=O)[C@H]1[C@@H]2C(=O)O[C@@H](c3ccccc3)[C@@H](c3ccccc3)N2[C@@H](c2ccc(OCCO)cc2)[C@]12C(=O)N(C(=O)OCCOC)c1ccc(C#CCC(C(=O)OC)C(=O)OC)cc12	1.5	·	·
COC(=O)[C@H](Cc1ccccc1)N1C(=O)O[C@H](Cc2ccccc2)[C@@H]1/C=C/C1CC1	-0.1	·	·
COc1cc2c(cc1OC)CN(C(=O)[C@@H]1[C@H]3C(=O)O[C@H](c4ccccc4)[C@H](c4ccccc4)N3[C@H](c3ccc(O)cc3)[C@@]13C(=O)Nc1ccc(C#CC4=CCCCC4)cc13)CC2	1.2	·	·
C[C@@H]1CCCCO[C@@H](CN(C)CC2CCCCC2)[C@@H](C)CN([C@H](C)CO)C(=O)c2cc(NC(=O)Nc3ccc(C(F)(F)F)cc3)ccc2O1	·	-12.3	72.7*
C[C@H](CO)N1C[C@H](C)[C@@H](CN(C)C(=O)Nc2ccc(C(F)(F)F)cc2)Oc2c(NC(=O)c3nc4ccccc4s3)cccc2C1=O	-1.5	-10.8	57.7*
C[C@@H]1CN([C@H](C)CO)C(=O)Cc2cc(NC(=O)Nc3ccc(C(F)(F)F)cc3)ccc2O[C@H]1CN(C)CC1CCCCC1	·	-18.2	82.8*
COC(=O)CCCCCCC(=O)N/N=C/C1=CC[C@H]2C[C@@H]1C2(C)C	0.3	7.1	-7.6
C[C@@H]1CN([C@H](C)CO)C(=O)c2cccc(NC(=O)c3cnccn3)c2O[C@@H]1CN(C)S(=O)(=O)c1cccs1	·	-3.8	5.7
C[C@@H]1CCCCO[C@@H](CN(C)Cc2ccc(Cl)c(Cl)c2)[C@@H](C)CN([C@H](C)CO)C(=O)c2cc(NC(=O)CCC(F)(F)F)ccc2O1	·	-32.2	63.1*
COc1ccc([Si](C)(C)[C@@H]2[C@@H](CCn3cc(CCO)nn3)O[C@]3(C(=O)N(C)c4ccccc43)[C@H]2C)cc1	1.4	·	·
Cc1ccc(S(=O)(=O)N(C)C[C@H]2Oc3ccc(NS(=O)(=O)c4ccc(Cl)cc4)cc3CC(=O)N([C@@H](C)CO)C[C@H]2C)cc1	0.8	-17.7	?
C[C@H](CO)N1C[C@H](C)[C@H](CN(C)CC2CCCCC2)Oc2ccc(NC(=O)Nc3ccc(C(F)(F)F)cc3)cc2CC1=O	0.2	-78.6	60.4*

Compound activity (PubChem BioAssay)
